According to ChEMBL document CHEMBL1137994, “Bis[3-(4'-substituted phenyl)prop-2-ene]disulfides as a new class of antihyperlipidemic compounds” (2004):

Tests used:
[1] = biological target: T1, 3-hydroxy-3-methylglutaryl-coenzyme A reductase (Rattus norvegicus) (UniProt P51639); assay: Percent decrease in HMG-CoA reductase activity in rat
T1 sequence (whole entry): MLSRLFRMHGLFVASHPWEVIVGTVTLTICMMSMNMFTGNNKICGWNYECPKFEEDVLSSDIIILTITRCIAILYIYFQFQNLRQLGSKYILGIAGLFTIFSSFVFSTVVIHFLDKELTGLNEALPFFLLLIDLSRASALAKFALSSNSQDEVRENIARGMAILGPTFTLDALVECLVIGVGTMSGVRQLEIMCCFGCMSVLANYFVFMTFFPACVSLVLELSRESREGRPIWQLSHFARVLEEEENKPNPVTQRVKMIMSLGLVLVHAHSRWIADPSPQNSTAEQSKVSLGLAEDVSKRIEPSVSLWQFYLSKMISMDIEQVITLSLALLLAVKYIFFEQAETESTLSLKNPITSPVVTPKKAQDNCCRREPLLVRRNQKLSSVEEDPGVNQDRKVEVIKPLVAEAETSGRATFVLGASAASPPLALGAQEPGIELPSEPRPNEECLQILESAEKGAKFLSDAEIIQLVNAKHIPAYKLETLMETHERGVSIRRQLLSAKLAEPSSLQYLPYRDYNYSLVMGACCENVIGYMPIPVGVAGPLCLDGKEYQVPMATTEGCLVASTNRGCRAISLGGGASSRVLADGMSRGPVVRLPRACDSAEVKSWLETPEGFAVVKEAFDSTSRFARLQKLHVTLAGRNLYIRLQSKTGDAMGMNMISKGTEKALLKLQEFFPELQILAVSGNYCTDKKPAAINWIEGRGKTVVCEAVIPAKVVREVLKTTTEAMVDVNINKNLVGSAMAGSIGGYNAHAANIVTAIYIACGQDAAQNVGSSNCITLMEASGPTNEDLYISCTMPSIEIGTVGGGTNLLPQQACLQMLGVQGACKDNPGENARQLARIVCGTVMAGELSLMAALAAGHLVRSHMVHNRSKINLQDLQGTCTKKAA
Outline: (§1)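 Male Wistar rats, six per group, received a 5% cholesterol diet for 1 week plus an oral 20 mg/kg bwt dose given as a suspension in water. The experiment was run three times. Hepatic HMG-CoA reductase activity was determined by the Venugopala Rao method and expressed as the HMG-CoA/mevalonate ratio.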

Rattus norvegicus [2] = assay: Creatinine level in serum upon administration of five doses was determined as measure of nephrotoxicity; Normal range = 0.20-0.80 mg/dL; assay type: functional, organism-based
Outline: (§2)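 Nephrotoxicity was assessed after five doses of compound by measuring serum blood urea nitrogen and creatinine in mg/dL by cited methods. Values are mean ± SE against a normal range.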

Rattus norvegicus [3] = assay: Blood urea nitrogen level in serum upon single dose administration was determined as measure of nephrotoxicity; Normal range = 5-29 mg/dL; assay type: functional, organism-based
Outline: (§3)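 Nephrotoxicity was assessed after a single dose of compound by measuring serum blood urea nitrogen and creatinine in mg/dL by cited methods. Values are mean ± SE against a normal range.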

Rattus norvegicus [4] = assay: Weight of triglyceride in liver wet tissue after treatment with compound at 20 mg/kg dose for seven days; assay type: functional
Outline: (§4)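 Male Wistar rats, six per group, were fed a 5% cholesterol diet for one week while receiving compound at 20 mg/kgbwt orally as a suspension in water. Serum was separated, and about 1 g of liver, washed in ice-cold 0.85% NaCl, was taken for lipids. Cholesterol was measured by the Zlatkis method and liver triglyceride by the Van Handel–Zilversmit method. The run was repeated three times; values are mean ± SE.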

Rattus norvegicus [5] = assay: Aspartate transferase (GOT) enzyme level in serum upon administration of five doses was determined as measure of hepatotoxicity; Normal range = 46-81 IU; assay type: functional
Outline: (§5)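 Oral dosing of the compounds as aqueous suspensions, given either as a single dose or as five doses. Hepatotoxicity was assessed from serum alanine transferase and aspartate transferase (IU) and alkaline phosphatase (KA units). Each marker was set against the normal ranges listed.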

Rattus norvegicus [6] = assay: Percent decrease in weight of cholesterol in liver wet tissue after treatment with compound at 20 mg/kg dose for seven days; assay type: functional
Outline: (§6)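 Male Wistar rats, six per group, were fed a 5% cholesterol diet for 1 week. They were dosed orally at the same time with 20 mg/kg bwt as a suspension in water, and the experiment was run three times. Serum and liver cholesterol were measured by the Zlatkis method, and liver triglyceride by the Van Handel–Zilversmit method, on about 1 g of saline-washed tissue.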

Rattus norvegicus [7] = assay: Alkaline phosphatase enzyme level in serum upon administration of five doses was determined as measure of hepatotoxicity; Normal range = 14-32 KA units; assay type: functional; outline: as §5
[8] = biological target: T1, 3-hydroxy-3-methylglutaryl-coenzyme A reductase (Rattus norvegicus); assay: Ratio of HMG-CoA reductase to mevalinate; outline: as §1
Rattus norvegicus [9] = assay: Weight of cholesterol in liver wet tissue after treatment with compound at 20 mg/kg dose for seven days; assay type: functional; outline: as §4
Rattus norvegicus [10] = assay: Alkaline phosphatase enzyme level upon single dose administration was determined as measure of hepatotoxicity; Normal range = 14-32 KA units; assay type: functional; outline: as §5
Rattus norvegicus [11] = assay: Alanine transferase (GPT) enzyme level in serum upon single dose administration was determined as measure of hepatotoxicity; Normal range = 18-30 IU; assay type: functional; outline: as §5
Rattus norvegicus [12] = assay: Creatinine level in serum upon single dose administration was determined as measure of nephrotoxicity; Normal range = 0.20-0.80 mg/dL; assay type: functional, organism-based; outline: as §3
Rattus norvegicus [13] = assay: Alanine transferase (GPT) enzyme level in serum upon administration of five doses was determined as measure of hepatotoxicity; Normal range = 18-30 IU; assay type: functional; outline: as §5
Rattus norvegicus [14] = assay: Percent decrease in weight of serum cholesterol after treatment with compound at 20 mg/kg dose for seven days; assay type: functional; outline: as §6
Rattus norvegicus [15] = assay: Blood urea nitrogen level in serum upon administration of five doses was determined as measure of nephrotoxicity; Normal range = 5-29 mg/dL; assay type: functional, organism-based; outline: as §2
Rattus norvegicus [16] = assay: Percent decrease in weight of triglyceride in liver wet tissue after treatment with compound at 20 mg/kg dose for seven days; assay type: functional; outline: as §6
Rattus norvegicus [17] = assay: Weight of serum cholesterol after treatment with compound at 20 mg/kg dose for seven days; assay type: functional; outline: as §4
Rattus norvegicus [18] = assay: Aspartate transferase (GOT) enzyme level in serum upon single dose administration was determined as measure of hepatotoxicity; Normal range = 46-81 IU; assay type: functional; outline: as §5
Rattus norvegicus [19] = assay: Alkaline phosphatase enzyme level in serum upon single dose administration was determined as measure of hepatotoxicity; Normal range = 14-32 KA units; assay type: functional; outline: as §5

SMILES | Decrease [1] | Level (Rattus norvegicus [2]) | Level (Rattus norvegicus [3]) | Weight (Rattus norvegicus [4]) | Activity (Rattus norvegicus [5]) | Decrease (Rattus norvegicus [6]) | Activity (Rattus norvegicus [7]) | Ratio [8] | Weight (Rattus norvegicus [9]) | Activity (Rattus norvegicus [10]) | Activity (Rattus norvegicus [11]) | Level (Rattus norvegicus [12]) | Activity (Rattus norvegicus [13]) | Decrease (Rattus norvegicus [14]) | Level (Rattus norvegicus [15]) | Decrease (Rattus norvegicus [16]) | Weight (Rattus norvegicus [17]) | Activity (Rattus norvegicus [18]) | Activity (Rattus norvegicus [19])
COc1ccc(/C=C/CSSC/C=C/c2ccc(OC)cc2)cc1 | 3.69% | 0.49 mg/dL | 7.43 mg/dL | 14.8 mg/g | 29.5 IU | 1.2% | 25.2 KA Units | 1.68 | 4.9 mg/g | 45.6 KA Units | 26.5 IU | 0.59 mg/dL | 23 IU | 2.05% | 8.48 mg/dL | 4.91% | 61.95 mg/dL | 49 IU | –
Nc1ccc(/C=C/CSSC/C=C/c2ccc(N)cc2)cc1 | 7.5% | 0.84 mg/dL | 13 mg/dL | 14.6 mg/g | 37 IU | 3.13% | 46.9 KA Units | 1.74 | 4.81 mg/g | – | 26.5 IU | 0.55 mg/dL | 21 IU | 5.5% | 14.6 mg/dL | 6.71% | 59.76 mg/dL | 51.5 IU | 40.6 KA Units
C=CCS[S+]([O-])CC=C (stereo unspecified) [ALLICIN] | 27.6% | – | – | 9.44 mg/g | – | 27.6% | – | 2.07 | 3.59 mg/g | – | – | – | – | 20.5% | – | 39.6% | 50.25 mg/dL | – | –
O=C(O)c1ccc(/C=C/CSSC/C=C/c2ccc(C(=O)O)cc2)cc1 | 24.2% | 0.7 mg/dL | 20.2 mg/dL | 14.3 mg/g | 56 IU | 13.3% | 32.8 KA Units | 2.02 | 4.3 mg/g | – | 25 IU | 0.61 mg/dL | 28 IU | 7.01% | 17.4 mg/dL | 8.28% | 58.82 mg/dL | 53 IU | 31 KA Units
CC[C@H](C)C(=O)O[C@H]1C[C@@H](C)C=C2C=C[C@H](C)[C@H](CC[C@@H]3C[C@@H](O)CC(=O)O3)[C@H]21 [LOVASTATIN] | 35.4% | – | – | 9.86 mg/g | – | 42.3% | – | 2.2 | 2.84 mg/g | – | – | – | – | 31.2% | – | 36.91% | 43.5 mg/dL | – | –
C(=C\c1ccccc1)/CSSC/C=C/c1ccccc1 | 5.9% | 0.57 mg/dL | 12.4 mg/dL | 14.2 mg/g | 39 IU | 2% | 33.6 KA Units | 1.72 | 4.86 mg/g | – | 17.5 IU | 0.58 mg/dL | 27 IU | 3.63% | 7.37 mg/dL | 4.9% | 60.95 mg/dL | 51 IU | 34 KA Units
O=[N+]([O-])c1ccc(/C=C/CSSC/C=C/c2ccc([N+](=O)[O-])cc2)cc1 | 55.7% | 0.8 mg/dL | 7.65 mg/dL | 14.8 mg/g | 49 IU | 36.5% | 48 KA Units | 2.53 | 3.15 mg/g | – | 21 IU | 0.4 mg/dL | 15.5 IU | 30.2% | 6.48 mg/dL | 9.21% | 44.15 mg/dL | 51 IU | 29.5 KA Units
